Calls of active or inactive are those of the source. No cut-off for these calls is given here. Where a SMILES comes first, the peptide text is derived from it. Bridges are numbered along the chain shown (N, C = ends). [ ]: non-standard residue; d: D form. 2Nal = N[C@@H](Cc1ccc2ccccc2c1)C(=O)O; Cit = NC(=O)NCCC[C@H](N)C(=O)O
Experiments:
[1] = target: T1, C-X-C chemokine receptor type 4 (Homo sapiens, UniProt P61073); assay: Displacement of biotinylated-TN14003 from CXCL12 binding site of CXCR4 in human MDA-MB-231 cells assessed as concentration required to inhibit >50% using rhodamine staining; assay type: cell-based
T1 sequence (P61073 whole entry): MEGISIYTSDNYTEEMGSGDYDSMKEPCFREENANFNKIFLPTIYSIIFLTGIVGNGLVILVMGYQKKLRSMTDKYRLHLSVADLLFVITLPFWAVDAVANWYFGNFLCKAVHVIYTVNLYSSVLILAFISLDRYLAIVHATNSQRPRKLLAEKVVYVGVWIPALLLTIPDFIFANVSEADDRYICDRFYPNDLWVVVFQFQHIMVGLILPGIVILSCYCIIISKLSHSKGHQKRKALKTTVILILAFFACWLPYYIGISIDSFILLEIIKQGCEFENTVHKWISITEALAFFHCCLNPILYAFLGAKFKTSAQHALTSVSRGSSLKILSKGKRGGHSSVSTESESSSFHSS
Outline: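 MDA-MB-231 cells preincubated with compound at 1, 10, 100, 1000 nM, fixed in 4% formaldehyde, incubated with 50 nM biotinylated peptide antagonist then streptavidin-rhodamine; EC is lowest concentration blocking >50% of binding.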

[2] = target: T1, C-X-C chemokine receptor type 4; assay: Antagonist activity at CXCR4 in human MDA-MB-231 cells assessed as inhibition of CXCL12-mediated cell invasion at 100 nM by […] cell invasion assay; assay type: functional, cell-based
[3] = target: T1, C-X-C chemokine receptor type 4; assay: Antagonist activity at CXCR4 in human MDA-MB-231 cells assessed as inhibition of CXCL12-mediated cell invasion at 10 nM by […] cell invasion assay; assay type: functional, cell-based
[4] = target: T1, C-X-C chemokine receptor type 4; assay: Antagonist activity at human CXCR4 expressed in human U87 cells expressing CD4 assessed as inhibition of CXCL12-induced cAMP production pretreated for 15 mins before forskolin challenge by TR-FRET analysis; assay type: functional, cell-based, U-87MG ATCC
[5] = target: T2, C-C chemokine receptor type 3 (Homo sapiens) (UniProt P51677); assay: Antagonist activity at human CCR3 expressed in human U87 cells expressing CD4 assessed as inhibition of CCL5-induced cAMP production pretreated for 15 mins before forskolin challenge by TR-FRET analysis; assay type: functional, cell-based; conditions: U-87MG ATCC
T2 sequence (whole entry): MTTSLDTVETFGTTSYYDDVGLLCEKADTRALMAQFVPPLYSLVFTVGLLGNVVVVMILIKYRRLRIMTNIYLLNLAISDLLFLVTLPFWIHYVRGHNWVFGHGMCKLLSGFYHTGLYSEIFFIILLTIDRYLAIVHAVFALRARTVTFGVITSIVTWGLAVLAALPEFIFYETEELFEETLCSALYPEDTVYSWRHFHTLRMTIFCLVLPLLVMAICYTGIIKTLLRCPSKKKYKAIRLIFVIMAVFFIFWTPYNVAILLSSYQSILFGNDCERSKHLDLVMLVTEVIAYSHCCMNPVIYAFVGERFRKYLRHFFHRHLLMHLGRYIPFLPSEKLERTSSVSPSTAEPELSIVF
Outline: (§1)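 U87CD4CCR3 or U87CD4CCR5 cells pretreated with compound 15 min at room temperature, then stimulated with 150 ng/mL CCL5 in presence of 5 µM forskolin; cAMP measured by TR-FRET LANCE kit.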

[6] = target: C-C chemokine receptor type 5 (Homo sapiens) (UniProt P51681); assay: Antagonist activity at human CCR5 expressed in human U87 cells expressing CD4 assessed as inhibition of CCL5-induced cAMP production pretreated for 15 mins before forskolin challenge by TR-FRET analysis; assay type: functional, cell-based; conditions: U-87MG ATCC; outline: as §1
C-C chemokine receptor type 5 (Homo sapiens), sequence (P51681 whole entry, looked up): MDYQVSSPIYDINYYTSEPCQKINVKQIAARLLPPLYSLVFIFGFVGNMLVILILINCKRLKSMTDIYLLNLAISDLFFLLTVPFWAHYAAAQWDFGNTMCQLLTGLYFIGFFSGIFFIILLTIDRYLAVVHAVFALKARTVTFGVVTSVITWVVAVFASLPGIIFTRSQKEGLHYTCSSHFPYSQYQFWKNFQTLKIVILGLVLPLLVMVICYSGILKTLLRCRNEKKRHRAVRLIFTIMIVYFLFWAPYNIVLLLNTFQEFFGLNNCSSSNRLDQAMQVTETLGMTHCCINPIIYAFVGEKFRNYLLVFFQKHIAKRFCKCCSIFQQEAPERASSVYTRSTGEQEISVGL

Mus musculus [7] = assay: Antiinflammatory activity in C57BL/6L mouse assessed as inhibition of carrageenan-induced paw edema at 10 mg/kg, ip administered 30 mins before carrageenan challenge measured after 76 hrs; assay type: functional; conditions: for inhibition in vivo at 10 mg/kg: route intraperitoneal
MDA-MB-231 [8] = assay: Antiangiogenic activity against human MDA-MB-231 cells xenografted in nude mouse assessed as hemoglobin level at 10 mg/kg, sc measured after 10 days by […] plug assay; assay type: functional; conditions: route subcutaneous; for inhibition in vivo at 10 mg/kg: Mus musculus, MDA-MB-231, sc, 240 h
Outline: (§2)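 Nude mice, two s.c. flank plugs each (6 mice/group): 2×10^5 MDA-MB-231 cells in 0.5 mL growth factor-reduced Matrigel with compound mixed at 1 µM. From next day, daily s.c. dosing between plugs (10 mg/kg; peptide 300 µg/kg). Day 10 plugs excised, homogenized in water; supernatant with Drabkin's solution, 52 °C 10 min then RT 20 min, A540.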

Mus musculus [9] = assay: Antiinflammatory activity in C57BL/6L mouse assessed as inhibition of carrageenan-induced paw edema at 300 ug/kg, ip administered 30 mins before carrageenan challenge measured after 76 hrs; assay type: functional, organism-based
MDA-MB-231 [10] = assay: Antiangiogenic activity against human MDA-MB-231 cells xenografted in nude mouse assessed as hemoglobin level at 300 ug/kg, sc measured after 10 days by […] plug assay; assay type: functional, organism-based; outline: as §2
Mus musculus [11] = assay: Protection against bleomycin-induced lung injury in mouse assessed as decrease in interstitial structural distortion at 300 ug/kg, ip administered 1 day before bleomycin treatment and daily for 20 days by hematoxylin and eosin staining; assay type: functional, organism-based
Outline: (§3)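 Mice, 10/group, anesthetized with isoflurane; 4 U/kg bleomycin in 100 µL PBS instilled intratracheally. Dosing i.p. (10 mg/kg, 300 µg/kg, or saline) from 1 day before bleomycin, daily for 20 days. Lungs harvested day 20, H&E-stained sections examined microscopically.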

Mus musculus [12] = assay: Protection against bleomycin-induced lung injury in mouse assessed as decrease in alveolar structural distortion at 300 ug/kg, ip administered 1 day before bleomycin treatment and daily for 20 days by hematoxylin and eosin staining; assay type: functional, organism-based; outline: as §3
Mus musculus [13] = assay: Protection against bleomycin-induced lung injury in mouse assessed as decrease in lung fibrosis at 300 ug/kg, ip administered 1 day before bleomycin treatment and daily for 20 days by hematoxylin and eosin staining; assay type: functional; parameters: scale not given: the % may be the effect or the level left; outline: as §3
[14] = Antimetastatic activity against HGF/TGF-beta/CXCR4/MMP2 expressing human OMM 2.3 cells xenografted in nude mouse eye assessed as decrease in number of hepatic micrometastases at 300 ug/kg, ip administered 3 days after tumor implantation QD for 28 days by hematoxylin and eosin staining; assay type: functional; parameters: scale not given: the % may be the effect or the level left
Outline: (§4)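 Female nude mice, 10/group; 1×10^6 OMM2.3 cells into posterior chamber of right eye day 0. Daily i.p. dosing (10 mg/kg or 300 µg/kg in 0.1 mL 45% cyclodextrin) from day 3; vehicle controls; tumor eyes enucleated day 7. Day 28 livers formalin-fixed, H&E; micrometastases (<100 µm) counted in six central sections, averaged per section.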

Mus musculus [15] = assay: Protection against bleomycin-induced lung injury in mouse assessed as decrease in interstitial structural distortion at 10 mg/kg, ip administered 1 day before bleomycin treatment and daily for 20 days by hematoxylin and eosin staining; assay type: functional, organism-based; parameters: dose 10 mg/kg; outline: as §3
Mus musculus [16] = assay: Protection against bleomycin-induced lung injury in mouse assessed as decrease in alveolar structural distortion at 10 mg/kg, ip administered 1 day before bleomycin treatment and daily for 20 days by hematoxylin and eosin staining; assay type: functional, organism-based; parameters: dose 10 mg/kg; outline: as §3
Mus musculus [17] = assay: Protection against bleomycin-induced lung injury in mouse assessed as decrease in lung fibrosis at 10 mg/kg, ip administered 1 day before bleomycin treatment and daily for 20 days by hematoxylin and eosin staining; assay type: functional; parameters: scale not given: the % may be the effect or the level left; conditions: route intraperitoneal; outline: as §3
[18] = Antimetastatic activity against HGF/TGF-beta/CXCR4/MMP2 expressing human OMM 2.3 cells xenografted in nude mouse eye assessed as decrease in number of hepatic micrometastases at 10 mg/kg, ip administered 3 days after tumor implantation QD for 28 days by hematoxylin and eosin staining; assay type: functional; parameters: scale not given: the % may be the effect or the level left; conditions: route intraperitoneal; outline: as §4
[19] = Half life in iv dosed mouse; assay type: ADME, organism-based; conditions: in vivo

Row | Structure (SMILES) | EC [1] [nM] | inhibition [2] [%] | inhibition [3] [%] | inhibition in vivo at 10 mg/kg (Mus musculus [7]) [%] | also measured
1 | Fc1ccc(NCc2ccc(CNc3ccc(F)cn3)cc2)nc1 | 100 | 68 | 45 | – | –
2 | c1ccc(NCc2ccc(CNc3ccccn3)cc2)nc1 | – | – | – | – | IC50 [4]: 1.8 nM; inhibition [5]: inactive; inhibition [6]: inactive; inhibition (Mus musculus [7]): Active
3 | N=C(N)NCCC[C@H](NC(=O)[C@@H]1CSSC[C@H](NC(=O)[C@H](Cc2ccc3ccccc3c2)NC(=O)[C@H](CCCNC(=N)N)NC(=O)[C@@H](N)CCCNC(=N)N)C(=O)N[C@@H](Cc2ccc(O)cc2)C(=O)N[C@@H](CCCNC(N)=O)C(=O)N[C@@H](CCCCN)C(=O)N[C@H](CCCCN)C(=O)N2CCC[C@H]2C(=O)N[C@@H](Cc2ccc(O)cc2)C(=O)N[C@@H](CCCNC(=N)N)C(=O)N[C@@H](CCCNC(N)=O)C(=O)N1)C(N)=O (H-RR[2Nal]CY[Cit]K[dK]PYR[Cit]CR-NH2; disulfide 4-13) | – | – | – | – | inhibition (Mus musculus [9]): Active; inhibition (MDA-MB-231 [10]): Active; Activity (Mus musculus [11]): Active; Activity (Mus musculus [12]): Active; Activity (Mus musculus [13]): 85%; Activity [14]: 50%
4 | CCOCCN1CCN(C(=O)c2cnc(NCc3ccc(CNc4ncc(F)cn4)cc3)nc2C(F)(F)F)CC1 | 1 | 95 | 34 | 20 | IC50 [4]: 5.4 nM; inhibition [5]: inactive; inhibition [6]: inactive; inhibition in vivo at 10 mg/kg (MDA-MB-231 [8]): > 30%
5 | Fc1cccc(NCc2ccc(CNc3cccc(F)n3)cc2)n1 | 100 | 85 | 55 | – | –
6 | COc1nccc(NCc2ccc(CNc3ccnc(OC)n3)cc2)n1 | 10 | 65 | 24 | – | inhibition in vivo at 10 mg/kg (MDA-MB-231 [8]): > 30%
7 | Clc1nc(Cl)nc(NCc2ccc(CNc3nc(Cl)nc(Cl)n3)cc2)n1 | 10 | 82 | 61 | – | –
8 | Fc1cnc(NCc2ccc(CNc3nccc(C(F)(F)F)n3)cc2)nc1 | 1 | 93 | 73 | 20 | inhibition in vivo at 10 mg/kg (MDA-MB-231 [8]): > 30%
9 | COc1ncc(F)c(NCc2ccc(CNc3nc(OC)ncc3F)cc2)n1 | 1 | 100 | 77 | 20 | –
10 | Fc1cnc(Cl)nc1NCc1ccc(CNc2ccnc(NCCN3CCOCC3)n2)cc1 | 1 | 100 | 84 | > 50 | IC50 [4]: 0.8 nM; inhibition [5]: inactive; inhibition [6]: inactive; Activity (MDA-MB-231 [8]): 70%; Activity (Mus musculus [15]): Active; Activity (Mus musculus [16]): Active; Activity (Mus musculus [17]): 55%; Activity [18]: 50%; half-life [19]: 15 min
11 | Fc1cnc(NCc2ccc(CNc3ncc(F)cn3)cc2)nc1 | 1 | 75 | 75 | – | –
12 | c1ccc(NCc2ccc(CNc3ncccn3)cc2)cc1 | – | – | – | 20 | –
13 | Fc1ccccc1NCc1ccc(CNc2ccccc2F)cc1 | 100 | 58 | 32 | – | –
14 | Fc1nccc(NCc2ccc(CNc3ccnc(F)n3)cc2)n1 | 1 | 81 | 65 | – | –

Now from value to compound, other results behind:

Row | EC [1] [nM] | inhibition [2] [%] | inhibition [3] [%] | Structure (SMILES) | inhibition in vivo at 10 mg/kg (Mus musculus [7]) [%] | also measured
15 | 10 | 100 | 82 | Clc1ccc(NCc2ccc(CNc3ncccn3)cc2)nc1 | 20 | –
16 | – | 64 | 54 | c1ccc(NCc2ccc(CNc3ccccc3)cc2)cc1 | – | –
17 | – | 80 | 53 | Fc1cccc(NCc2ccc(CNc3ncccn3)cc2)n1 | > 50 | inhibition in vivo at 10 mg/kg (MDA-MB-231 [8]): > 30%
18 | 100 | 64 | 58 | c1ccc(NCc2ccc(CNc3ncccn3)cc2)nc1 | – | –
19 | 1 | 82 | 57 | c1cnc(NCc2ccc(CNc3ccc(N4CCCC4)cc3)cc2)nc1 | – | –
20 | – | 62 | 41 | Fc1ccccc1NCc1ccc(CNc2ncccn2)cc1 | – | –
21 | 1 | 100 | 100 | Clc1cccc(NCc2ccc(CNc3ncccn3)cc2)n1 | > 50 | inhibition in vivo at 10 mg/kg (MDA-MB-231 [8]): > 30%
22 | 10 | 78 | 41 | c1cnc(NCc2ccc(CNc3cccc(N4CCCC4)c3)cc2)nc1 | – | –
23 | 100 | 73 | 61 | c1cnc(NCc2ccc(CNc3ccccc3N3CCCC3)cc2)nc1 | – | –

Source: ChEMBL document CHEMBL1799970, “Dipyrimidine amines: a novel class of chemokine receptor type 4 antagonists with high specificity” (J Med Chem, 2010)
